Screening data: PubChem, Broad Institute
A1 apoptosis 2: compounds inhibiting A1, read as caspase activation | MEF A1-2A-BIM cells, caspase-Glo luminescence, 3 h; percent of clofoctol response, DMSO zero | caspase activation, % (no concentration beside the values) | 24,000 tested, under 10 active; in the data active = caspase activation above about 5.9%
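Test system – A1-2A-BIM-expressing MEF cells · Input – 2500 cells/well · Medium – RPMI-1640 growth medium with 10% FBS · Compound dosing – 50 nL pinned compound · Timing – 3 h compound exposure at 37 °C · Technique – Caspase-Glo luminescence (DEVD substrate) · Evaluation – Caspase-3/7 activity from luminescence increase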
T cruzi HTS: blocks T. cruzi growth inside host cells; AID 651903; activity score (inhibition), % at 5.01 µM; 4.9% of 22,000 active; intracellular Trypanosoma cruzi in host cells, plate reader; in the data active = activity score above about 55%;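 note: parasites and compound incubated about four days before reading; 0% = median of neutral control wells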
INS-1E rescue: rescue of cytokine-induced death in INS-1E beta cells | protection from cytokine-induced ATP loss, % at 10 µM | 0.1% of 20,000 active | AID 488910 | INS-1E cytokine-induced death, ATP luminescence, 48 h; normalised: neutral wells 0, positive control 100;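 active = mean replicate protection from cytokine-induced ATP loss at least 50% and at least 75% of replicates each reaching 50%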
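Test system: INS-1E rat cells | Quantity: 8000 cells per well | Medium: Phenol-red-free RPMI with 5% fetal bovine serum | Reagent: Cytokine cocktail of IFN-γ, TNF-α and IL-1β | Doses: One compound concentration, pin transfer | Timing: 48 h co-treatment, 10 min post-lysis read | Technique: Luminescent ATP assay (CellTiter-Glo)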
Active calls of the source: *; · = not tested or not shown. This excerpt belongs to a sample that is enriched for hits.

SMILES	A1 apoptosis 2	T cruzi HTS	INS-1E rescue
COc1ccc(S(=O)(=O)N(C)C[C@@H]2Oc3ncc(C#Cc4ccc(OC)c(OC)c4)cc3C(=O)N([C@H](C)CO)C[C@@H]2C)cc1	-1.4	42.9	·
COC(=O)c1cn(CC(=O)N2CCN(C)CC2)nn1	-0.8	·	·
CN(CCO)c1ccc(/C=N/NC(=O)CCCCCCC(=O)NO)cc1	1.8	·	·
COC(=O)[C@]1(CCC(=O)OC(C)(C)C)N=C(c2ccc(OCCCO)cc2)O[C@@H]1c1ccccc1CN=[N+]=[N-]	0.3	·	·
COc1ccccc1CN1C(=O)c2ccccc2[C@](Cc2ccccc2I)(C(=O)NCC(C)C)[C@@H]1c1ccc(CO)cc1	-0.7	·	·
COc1ccc([Si](C)(C)[C@H]2[C@H](CCn3cc(CCO)nn3)O[C@@]3(C(=O)N(Cc4ccc(N5CCOC5=O)cc4)c4ccccc43)[C@@H]2C)cc1	0.0	·	·
O=C(N/N=C/c1ccccc1[N+](=O)[O-])c1ccccn1	·	-23.8	6.1
CC(C)=CCC[C@H](C)C/C=N/NC(=O)CCCCCC(=O)O	1.6	-15.7	0.3
C[C@H](CO)N1C[C@H](C)[C@H](CN(C)Cc2ccc3c(c2)OCO3)Oc2ccc(NC(=O)Nc3cccc4ccccc34)cc2C1=O	-0.6	61.5*	-18.7
COc1ccc(NC(=O)Nc2ccc3c(c2)CC(=O)N([C@H](C)CO)C[C@H](C)[C@@H](CN(C)Cc2ccc(C(F)(F)F)cc2)O3)cc1	0.7	·	·
C[C@H]1CCCCO[C@@H](CN(C)C(=O)Nc2ccc(C(F)(F)F)cc2)[C@@H](C)CN([C@@H](C)CO)C(=O)c2cc(NC(=O)Nc3ccc(F)cc3)ccc2O1	-0.4	·	·
C[C@@H]1CN([C@H](C)CO)C(=O)c2cccc(NS(=O)(=O)c3ccccc3)c2O[C@@H]1CN(C)Cc1ccc(C(=O)Nc2ccccc2N)cc1	·	75.3*	11.5
C[C@H](CO)N1C[C@H](C)[C@H](CN(C)Cc2ccc3c(c2)OCO3)Oc2ccc(NC(=O)Nc3ccc(C(F)(F)F)cc3)cc2CC1=O	0.4	74.3*	-34.7
C[C@@H]1CN([C@@H](C)CO)C(=O)c2cc(NC(=O)Nc3ccc4c(c3)OCO4)ccc2O[C@@H]1CN(C)Cc1ccc(C(F)(F)F)cc1	-1.7	68.0*	·
Cc1ccc(S(=O)(=O)N(C)C[C@H]2Oc3ccc(NS(=O)(=O)c4ccc(F)cc4)cc3CC(=O)N([C@H](C)CO)C[C@@H]2C)cc1	-0.8	·	·
C[C@@H]1CCCCO[C@H](CN(C)Cc2ccc(Cl)c(Cl)c2)[C@H](C)CN([C@@H](C)CO)C(=O)c2cc(NC(=O)Nc3ccc(C(F)(F)F)cc3)ccc2O1	-0.7	·	·
O=C(CCCCCCC(=O)Nc1ccccc1O)N/N=C/c1ccc[nH]1	0.4	4.6	9.9
C[C@H](CO)N1C[C@H](C)[C@@H](CN(C)Cc2ccc(-c3ccccc3)cc2)OCc2cnnn2CCCC1=O	·	65.4*	·
Cc1ccsc1/C=N/NC(=O)CCCCCC(=O)O	0.2	-34.5	6.2
C[C@H](CO)N1C[C@H](C)[C@@H](CN(C)Cc2ccc(Oc3ccccc3)cc2)OCc2cnnn2CCCC1=O	1.7	82.9*	·
C[C@@H]1CN([C@H](C)CO)C(=O)c2cccc(NC(=O)c3ccc(-c4nccs4)cc3)c2O[C@H]1CN(C)Cc1ccc(Oc2ccccc2)cc1	-0.1	81.1*	-21.6
O=C(CCCCCCC(=O)Nc1ccccc1O)N/N=C/c1cc(Br)cs1	0.8	-6.5	10.4
C[C@H]1CN([C@@H](C)CO)C(=O)Cc2cc(NC(=O)Nc3ccc(F)cc3)ccc2O[C@H]1CN(C)Cc1ccc2c(c1)OCO2	·	2.6	-2.5
C[C@@H]1CN([C@H](C)CO)C(=O)c2cccc(NS(=O)(=O)c3ccc(F)cc3)c2O[C@@H]1CN(C)Cc1ccc(C(=O)Nc2ccccc2N)cc1	-1.0	60.2*	27.1
C[C@@H]1CN([C@H](C)CO)C(=O)Cc2cc(NC(=O)Cc3cn(C)c4ccccc34)ccc2O[C@@H]1CN(C)CC1CCCCC1	-0.3	21.3	0.9
SMILES	A1 apoptosis 2	T cruzi HTS	INS-1E rescue
C[C@H](CO)N1C[C@H](C)[C@H](CN(C)C)Oc2c(NC(=O)Nc3ccc(C(F)(F)F)cc3)cccc2C1=O	-0.2	81.0*	-5.1
C[C@@H]1CN([C@H](C)CO)C(=O)Cc2cc(NC(=O)Nc3cccc4ccccc34)ccc2O[C@H]1CN(C)Cc1ccc(Cl)c(Cl)c1	·	47.0	0.3
CC(C)=CCC[C@@H](C)C/C=N/NC(=O)CCCCCC(=O)NO	0.0	·	·
C[C@H](CO)N1C[C@H](C)[C@H](CN(C)Cc2ccc(Oc3ccccc3)cc2)Oc2c(NC(=O)C3CC3)cccc2C1=O	1.5	-20.3	-16.0
C[C@@H]1CN([C@@H](C)CO)C(=O)CCCn2cc(nn2)CO[C@H]1CN(C)Cc1ccc(Oc2ccccc2)cc1	-0.3	67.5*	-2.0
O=C(CCCCCC(=O)N/N=C/C=C/c1ccccc1)NO	-0.6	·	·
C[C@@H]1CN([C@@H](C)CO)C(=O)Cc2cc(NC(=O)Nc3ccc4c(c3)OCO4)ccc2O[C@@H]1CN(C)Cc1ccc(C(F)(F)F)cc1	·	67.7*	-7.9
C[C@@H]1CN([C@@H](C)CO)C(=O)c2cc(NC(=O)Nc3ccc(F)cc3)ccc2O[C@@H](C)CCCCO[C@H]1CN(C)CC1CC1	0.9	·	·
C[C@@H]1CN([C@H](C)CO)C(=O)Cc2cc(NC(=O)Nc3ccc(F)cc3)ccc2O[C@H]1CN(C)Cc1ccc2c(c1)OCO2	0.1	6.6	-2.2
COc1ccc(C#Cc2ccc3c(c2)[C@]2(C(=O)N3)[C@H](c3ccc(O)cc3)N3[C@H](c4ccccc4)[C@H](c4ccccc4)OC(=O)[C@H]3[C@@H]2C(=O)N2CCN(c3ncccn3)CC2)cc1	0.1	·	·
C[C@H](CO)N1C[C@H](C)[C@@H](CN(C)C(=O)Nc2ccc(F)cc2)Oc2c(NC(=O)Nc3ccc(C(F)(F)F)cc3)cccc2C1=O	-0.1	4.8	-8.1
COc1ccc(CN(C)C[C@@H]2Oc3ccc(NS(=O)(=O)c4ccc(Cl)cc4)cc3CC(=O)N([C@H](C)CO)C[C@@H]2C)cc1	-0.3	27.3	-0.9
C[C@H]1CN([C@@H](C)CO)C(=O)Cc2cc(NS(=O)(=O)c3ccccc3)ccc2O[C@H]1CN(C)Cc1ccc(C(F)(F)F)cc1	·	48.1	-0.8
C[C@@H]1CCCCO[C@@H](CN(C)CC2CCCCC2)[C@@H](C)CN([C@H](C)CO)C(=O)c2cc(NC(=O)Nc3ccc4c(c3)OCO4)ccc2O1	-2.8	58.5*	-24.8
C[C@@H]1CN([C@@H](C)CO)C(=O)Cc2cc(NC(=O)Nc3ccc(C(F)(F)F)cc3)ccc2O[C@@H]1CN(C)S(=O)(=O)c1ccccc1	·	75.3*	-11.2
Cc1ccccc1/C=N/NC(=O)CCCCCCC(=O)O	-0.1	-11.7	-4.3
COc1cc(/C=N/NC(=O)c2ccccn2)ccc1O	-7.8	-7.4	6.0
